Source: PubChem BioAssay (several laboratories)
A selection: hits, their analogues and other compounds. The true share with any hit is near 1.3%.
MEX-5 binding – MEX-5 zinc finger RNA-binding disruptors – biochemical, C. elegans, fluorescence polarization, MLPCN library, primary screen; AID 1832, 2009; Zinc finger protein mex-5 (Caenorhabditis elegans), Q9XUB2; 300,000 tested, 0.38% active; MEX-5/FITC-TCR2 RNA binding; active compounds read low; activity score (negative = inhibition of binding), % at 10 µM;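 active = inhibition past about -25% in most replicates, and total fluorescence under double the plate's negative control median, limit read from the data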
EBV gp42 block – Epstein-Barr virus gp42 inhibitors, primary screen, biochemical, uHTS, fluorescence polarization. Glycoprotein 42 (Epstein-Barr virus (strain AG876)), Q1HVG2. 220,000 tested, 0.42% active. inhibition, % (tested at 21.74 µM). Fluorescence polarization binding assay, mP read-out; in the data active = inhibition above about 50%
LANA DNA inh – inhibitors of KSHV C-LANA binding to DNA, primary screen, biochemical, fluorescence polarization, FAM-LBS DNA, MBP-C-LANA, single point | Kaposi's sarcoma herpesvirus LANA C-terminal domain (residues 932-1162) DNA binding | inhibition, % at 9 µM | 340,000 tested, 0.078% active | AID 504423, 2011;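 active = highest replicate inhibition at or above 60% at 9 µM, even if other replicates fall short; inactive = all replicates below 60% inhibition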
Keap1 Nrf2 FP – Keap1-Nrf2 protein-protein interaction inhibitors, primary screen, biochemical, fluorescence polarization, single point; 340,000 tested, 0.15% active; AID 504523, 2011; inhibition, % at 9.4 µM; Keap1 Kelch-Nrf2 peptide fluorescence polarization, 1536-well; Kelch-like ECH-associated protein 1 (Homo sapiens), Q14145; in the data active = inhibition above about 12%;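 note: human Keap1 Kelch domain with fluorescein labeled Nrf2 9mer peptide probe; higher means more block of Keap1 binding to Nrf2 peptide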
T cell modulator – modulators of CD8 T cell-vesicle binding, primary screen, mouse 2C CD8+ T cells, flow cytometry; 2C CD8+ T cell-vesicle binding; active compounds read low; response (vesicle binding), % at 7 µM; 330,000 tested, 0.068% active; AID 2052, 2009;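 active = response, share of CD8 T cells binding vesicles, and their 90th percentile fluorescence all below set limits, cut at about 80% in these data, passing the limit was not always enough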;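 note: values below 100% mean blocked vesicle binding to the CD8+ T cells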
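Benchmarks: naked versus QL9-loaded vesicles / Assay system: purified 2C TCR transgenic mouse naive CD8+ T cells / Technique: high-throughput flow cytometry with anti-B7-1 and anti-CD8 staining / Timing: Cell–vesicle co-incubation 1.5 h at 37 °C, staining 20 min on ice / Read-out: percent CD8+ FL2 mean versus row control / Probe or stimulus: QL9-loaded Drosophila micro-vesicles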
GRK2 inh – compounds blocking aptamer binding on GRK2 – biochemical, human GRK2, bead flow cytometry, HTS, primary screen; Beta-adrenergic receptor kinase 1 (Homo sapiens), P25098; FAM-aptamer displacement from GRK2; inhibition of aptamer binding, % at 10 µM; 330,000 tested, 0.59% active; AID 488847, 2010;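 active = inhibition of aptamer binding above 40%, roughly 3 SD of noise, on plates passing a quality check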;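 note: median bead fluorescence of bound FAM aptamer so fluorescent compounds give negative values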
Target sequence (P25098 whole entry, looked up): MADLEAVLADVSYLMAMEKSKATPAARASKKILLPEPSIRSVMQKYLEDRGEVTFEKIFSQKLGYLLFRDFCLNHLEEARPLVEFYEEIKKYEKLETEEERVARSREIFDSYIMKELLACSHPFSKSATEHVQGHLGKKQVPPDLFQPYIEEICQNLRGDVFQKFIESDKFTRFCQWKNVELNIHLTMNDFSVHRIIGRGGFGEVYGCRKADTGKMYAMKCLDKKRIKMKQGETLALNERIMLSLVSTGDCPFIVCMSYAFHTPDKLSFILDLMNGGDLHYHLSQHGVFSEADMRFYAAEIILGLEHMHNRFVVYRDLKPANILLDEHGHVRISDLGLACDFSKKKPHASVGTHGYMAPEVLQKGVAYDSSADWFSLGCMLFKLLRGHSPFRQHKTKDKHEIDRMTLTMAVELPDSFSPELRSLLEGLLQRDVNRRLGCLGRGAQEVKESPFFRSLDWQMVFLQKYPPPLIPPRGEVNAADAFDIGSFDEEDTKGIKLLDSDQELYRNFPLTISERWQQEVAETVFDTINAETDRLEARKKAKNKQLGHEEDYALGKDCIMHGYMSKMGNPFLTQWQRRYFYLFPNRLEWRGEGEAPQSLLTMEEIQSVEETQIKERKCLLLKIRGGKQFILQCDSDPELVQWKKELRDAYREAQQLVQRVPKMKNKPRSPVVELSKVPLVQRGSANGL
GRK2 inh confirm – GRK2 aptamer-displacing inhibitors, retest, confirmation, biochemical, cherry pick 1, bead flow cytometry | bead-bound GRK2, FAM-aptamer displacement | 2,000 tested, 4% active | shares compounds with GRK2 inh | aptamer displacement, % at 10 µM | AID 504451, 2011;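 active = aptamer displacement above 40%, near three times the noise of non-fluorescent compounds, on plates passing quality checks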;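 note: negative values mostly reflect intrinsic compound fluorescence rather than true enhancement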
Aptamer quench – counter-screen for GRK2 aptamer inhibitors: fluorescent aptamer quenchers. shares compounds with GRK2 inh. Fluorescent RNA aptamer beads, quenching, flow cytometry; active compounds read high. fluorescence change (kMESF span), kMESF (no concentration beside the values). 110 tested, under 10 active. AID 504521;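 active = compounds whose bead fluorescence drops by more than 37 kMESF across the dose range, marking them as dye quenchers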
Aptamer quench SP – aptamer fluorescence quenching in GRK2 counter-screen | shares compounds with GRK2 inh | Carboxyfluorescein RNA aptamer on beads, flow cytometry quenching; active compounds read low | fluorescence response (% of DMSO), % at 10 µM | 2,000 tested, under 10 active | AID 504580;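 active = compounds that quench the bead-bound fluorescent RNA probe, cutting fluorescence to under half of the solvent control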;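 note: counterscreen run without GRK2 so only probe quenching by compound is measured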
GRK2 confirm 2 – GRK2 aptamer-displacing inhibitors, hit retest, confirmation, biochemical, cherry pick 2, bead flow cytometry; 360 tested, under 10 active; shares compounds with GRK2 inh; inhibition of aptamer binding, % at 10 µM; bead-bound GRK2, FAM-aptamer displacement; AID 504782, 2011;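 active = inhibition of aptamer binding above 40%, about triple the noise seen with nonglowing compounds, on plates passing quality control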;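 note: negative values mostly come from compounds that fluoresce themselves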
Aptamer quench3 – fluorescence quenching of FAM-labeled RNA aptamer, dose response, artefact control for GRK2 aptamer inhibitor project, biochemical, flow cytometry, cherry pick 2; shares compounds with GRK2 inh; Streptavidin beads; change in fluorescence (kMESF span), kMESF (concentration not given with the values); 25 tested, under 10 active; AID 504819, 2011;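 active = compounds quenching the bead-bound labeled aptamer, with fluorescence dropping by more than 37 kMESF over the dose range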
FAM quench SP – counter-screen for GRK2 binding hits: quenchers of fluorescent RNA aptamer. shares compounds with GRK2 inh. carboxyfluorescein RNA aptamer beads, flow cytometry quenching; active compounds read low. fluorescence response vs DMSO, % at 10 µM. 360 tested, under 10 active;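 active = response vs DMSO under 50%, meaning signal dropped by over half, treated as fluorescence quencher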;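 note: labelled aptamer on streptavidin beads without GRK2 as a quench counter-screen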
FAM quench PS1 – quenchers of FAM-labeled RNA aptamer fluorescence, dose response, artefact control for GRK2 aptamer binding project, biochemical, powder set 1, flow cytometry; shares compounds with GRK2 inh; Bead-bound FAM RNA aptamer fluorescence quenching; active compounds read low; fluorescence ratio to DMSO, % at 11.1 µM; 35 tested, under 10 active; AID 588496, 2011;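 active = compounds that dim the fluorescent label, raw bead signal shifting by over 33 units between lowest and highest dose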
Large screens that a line does not name were inactive (follow-up assays come after a bar, where shown).

O=C(NNC(=S)Nc1ccc(Cl)c(Cl)c1)c1cccc([N+](=O)[O-])c1	none (no result: LANA DNA inh, Keap1 Nrf2 FP)
Cc1ccc(CCNC(=O)CCS(=O)(=O)c2ccc(Br)cc2)cc1	none | GRK2 inh confirm inactive | Aptamer quench inactive | Aptamer quench SP inactive | FAM quench PS1 inactive
COc1ccc(S(=O)(=O)CCC(=O)N(C)c2ccc(OC)cc2OC)cc1	none | GRK2 confirm 2 inactive | FAM quench SP inactive
COc1cc(CCC(=O)Nc2ccc(C)c(S(=O)(=O)N(C)C)c2)cc(OC)c1OC	none
CSc1ccc(NC(=O)Nc2ccc(C(=O)NCC(=O)O)cc2)cc1	none
CCCNC(=O)c1ccccc1NC(=O)c1cccc(-n2cnnn2)c1	none (no result: MEX-5 binding, EBV gp42 block)
CCOC(=O)C1(CCc2ccccc2)CCN(C(=O)CN2C(=O)CSC2=O)CC1	GRK2 inh 92.0 | GRK2 inh confirm inactive | Aptamer quench SP inactive
COc1cc(/C=C2/C(C)=C(C#N)c3nc(N)c(C#N)c(C)c32)ccc1OCC(=O)O	none
COc1nc(NC(C)C)nc(N(C#N)CN2C(=O)c3ccccc3S2(=O)=O)n1	none
Cn1c2ccccc2c2cc(C(=O)OCC(=O)N3CC(=O)Nc4ccccc43)sc21	none | GRK2 inh confirm inactive | Aptamer quench SP inactive
C=C(C)Cn1c(CCNC(=O)C(C)C)nc2ccccc21	none
COC(=O)c1c(NC(=O)CSc2nnnn2-c2ccc3c(c2)OCO3)sc(C)c1C	none (no result: GRK2 inh)
NS(=O)(=O)c1ccc(CCNC(=O)C2CCCO2)cc1 (stereo unspecified)	none (no result: EBV gp42 block)
Cc1cccc(CCNC(=O)CCS(=O)(=O)c2ccc(Br)cc2)c1	none | GRK2 inh confirm inactive | Aptamer quench SP inactive | FAM quench PS1 inactive
COc1ccc2c(c1)c1nc3ccccc3nc1n2CCn1c(=O)oc2ccccc21	MEX-5 binding inconclusive
Cc1cccc(-c2nc(CN3CCCC(C(=O)NC4CCCCCC4)C3)c(C)o2)c1 (stereo unspecified)	none | GRK2 inh confirm inactive | Aptamer quench SP inactive
c1ccc2c(CNc3ccc(CNc4ncn[nH]4)cc3)cccc2c1	none
CCn1cc(CNC(=O)CCc2ccc(OC)cc2)cn1	none
Cc1ccc2nc(SCC(=O)Nc3cccc(F)c3)nc(=O)n2c1	GRK2 inh 100.0 (no result: EBV gp42 block) | GRK2 inh confirm inactive | Aptamer quench SP inactive
CCN(CC(=O)Nc1c(F)cccc1F)C(=O)CCCc1cccs1	none (no result: MEX-5 binding, EBV gp42 block)
Cc1cccc2c1cnn2C(=O)CCC(=O)N1CCC(C)CC1	GRK2 inh 70.0 (no result: EBV gp42 block) | GRK2 inh confirm inactive | Aptamer quench SP inactive
C[C@@H](CN1C(=O)C(=O)NC[C@@H]1C)NC(=O)CC12CC3CC(CC(C3)C1)C2	none (no result: EBV gp42 block)
O=C(COc1cccc2c1CCN(Cc1ccc(Br)cc1)C2=O)NCc1ccco1	none
CCc1ccccc1NC(=S)N(CCN(C)C)C(C)c1ccco1 (stereo unspecified)	none
COc1ccc([N+](=O)[O-])cc1NC(=O)CCS(=O)(=O)c1ccc(Br)cc1	GRK2 inh 54 (no result: EBV gp42 block) | GRK2 inh confirm inactive | Aptamer quench inactive | Aptamer quench SP inactive | Aptamer quench3 inactive | FAM quench PS1 inactive
CC(C)(C)CC(=O)NC(=S)NCc1ccccc1	none
O=C(Cc1ccccc1)Nc1ccc(NC(=O)c2ccccc2)nc1	GRK2 inh 41.0 (no result: EBV gp42 block) | GRK2 confirm 2 inactive | FAM quench SP inactive
COC(=O)C1=C(C)NC(=O)NC1c1ccsc1 (stereo unspecified)	none
CC1=NNC(=O)C1CC(=O)N/N=C/c1ccc(C)o1 (stereo unspecified)	none (no result: LANA DNA inh, Keap1 Nrf2 FP)
CCC1CSC(Nc2ccc(C(=O)/C=C/c3ccc(Br)cc3)cc2)=N1 (stereo unspecified)	none
Cc1ccc(C(=O)Nc2cccc(C(F)(F)F)c2)cc1NC(=O)c1ccno1	none | GRK2 inh confirm inactive | Aptamer quench SP inactive
Cc1ccc(NC(=O)C2=CN3CCS(=O)(=O)N=C3C=C2)cc1	none (no result: MEX-5 binding, EBV gp42 block)
CC(=O)c1cccc(Nc2c3c(nc4ccccc24)CCC3)c1	none (no result: EBV gp42 block)
CCc1nnc(NC(=O)c2cc(-c3ccco3)nc3ccccc23)s1	none | GRK2 inh confirm inactive | Aptamer quench SP inactive
CN1CCN(c2nc3ccccc3nc2C(C#N)S(=O)(=O)c2ccccc2)CC1 (stereo unspecified)	none (no result: LANA DNA inh, Keap1 Nrf2 FP)
